Measured values: ChEMBL document CHEMBL1125014, “Synthesis and structure-activity relationships of new 9-N-alkyl derivatives of 9(S)-erythromycylamine” (1990)
Values after ≈ are worked out from the molar mass of the structure shown.

Tests used:
Assay type in all cases: functional
[1] = tested on: Haemophilus influenzae; assay: MIC value was measured against haemophilus influenzae.
Outline: (§1)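 Susceptibility determined by standard agar-dilution method against a panel of bacterial strains.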

[2] = tested on: Haemophilus influenzae; assay: MIC value was measured against haemophilus influenzae CL
[3] = tested on: Staphylococcus aureus; assay: Effective dose against mice infected with Staphylococcus aureus after peroral administration (in vivo); conditions: in Mus musculus, po
[4] = tested on: Streptococcus pneumoniae; assay: Effective dose against mice infected with streptococcus pneumoniae after peroral administration (in vivo); conditions: in Mus musculus, po
[5] = organism: Mus musculus; assay: ED50 value was measured against streptococcus pyogenes infection in mice.
Outline: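 Infected mice were dosed orally or subcutaneously at 1 and 5 h postinfection, 0.25 mL of antibiotic solution in 10% aqueous ethanol per dose. Tartaric acid was added where needed for solubility. Several dose concentrations were tested to give the ED50.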

[6] = tested on: Streptococcus pneumoniae; assay: MIC value measured against streptococcus pneumoniae Park1
[7] = tested on: Streptococcus pyogenes; assay: MIC value measured against streptococcus pyogenes C203
[8] = tested on: Staphylococcus epidermidis; assay: microbe, parasite or virus in culture
[9] = tested on: Staphylococcus aureus; assay: MIC value measured against staphylococcus aureus X1
[10] = tested on: Enterococcus faecalis; assay: MIC value was measured against streptococcus faecalis.
[11] = tested on: Streptococcus pyogenes; assay: Effective dose against mice infected with streptococcus pyogenes after peroral administration (in vivo); conditions: in Mus musculus, po
[12] = tested on: Streptococcus pneumoniae; assay: MIC value was measured against streptococcus pneumoniae park1; outline: as §1
[13] = tested on: Enterococcus faecalis; assay: MIC value was measured against streptococcus faecalis X66; outline: as §1
[14] = tested on: Bacteria; assay: MIC value was measured against streptococcus pyogenes.; outline: as §1
[15] = tested on: Bacteria; assay: MIC value was measured against staphylococcus epidermidis.; outline: as §1

MIC [1] [µg/mL]	MIC [2] [µg/mL]	MIC [6] [µg/mL]	MIC [7] [µg/mL]	MIC [8] [µg/mL]	MIC [9] [µg/mL]	MIC [10] [µg/mL]	MIC [12] [µg/mL]	MIC [13] [µg/mL]	MIC [14] [µg/mL]	MIC [15] [µg/mL]	SMILES	ED50 [3] [mg/kg]	ED50 [4] [mg/kg]	ED50 [5] [mg/kg]	ED50 [11] [mg/kg]
4 (≈ 4.86 µM)	4 (≈ 4.86 µM)	0.015 (≈ 0.0182 µM)	0.015 (≈ 0.0182 µM)	0.5 (≈ 0.607 µM)							CC[C@H]1OC(=O)[C@H](C)[C@@H](OC2CC(C)(OC)C(O)C(C)O2)[C@H](C)[C@@H](OC2OC(C)CC(N(C)C)C2O)[C@](C)(O)C[C@@H](C)[C@H](NCCCSC)[C@H](C)[C@@H](O)[C@]1(C)O (stereo partly specified)	50	18	7	
	1 (≈ 1.39 µM)	0.015 (≈ 0.0209 µM)	0.015 (≈ 0.0209 µM)	0.12 (≈ 0.167 µM)	0.25 (≈ 0.348 µM)	0.12 (≈ 0.167 µM)					CC[C@H]1OC(=O)[C@H](C)[C@@H](OC2CC(C)(OC)C(O)C(C)O2)[C@H](C)[C@@H](OC2OC(C)CC(N(C)C)C2O)[C@](C)(O)C[C@@H](C)[C@H](N)[C@H](C)[C@@H](O)[C@H]1C (stereo partly specified)				
	4 (≈ 5.07 µM)		0.12 (≈ 0.152 µM)	0.5 (≈ 0.634 µM)	1 (≈ 1.27 µM)		0.06 (≈ 0.076 µM)	0.25 (≈ 0.317 µM)			CC[C@H]1OC(=O)[C@H](C)[C@@H](OC2CC(C)(OC)C(O)C(C)O2)[C@H](C)[C@@H](OC2OC(C)CC(N(C)C)C2O)[C@](C)(O)C[C@@H](C)[C@H]2[C@H](C)[C@@H](OCN2C(C)C)[C@]1(C)O (stereo partly specified)	9	6		7
	2 (≈ 2.42 µM)		0.06 (≈ 0.0727 µM)	0.5 (≈ 0.606 µM)	0.5 (≈ 0.606 µM)		0.015 (≈ 0.0182 µM)	0.25 (≈ 0.303 µM)			CC[C@H]1OC(=O)[C@H](C)[C@@H](OC2CC(C)(OC)C(O)C(C)O2)[C@H](C)[C@@H](OC2OC(C)CC(N(C)C)C2O)[C@](C)(O)C[C@@H](C)[C@H](NCc2ccccc2)[C@H](C)[C@@H](O)[C@]1(C)O (stereo partly specified)	> 50	11		9
	0.5 (≈ 0.668 µM)	0.008 (≈ 0.0107 µM)	0.008 (≈ 0.0107 µM)	0.06 (≈ 0.0801 µM)	0.25 (≈ 0.334 µM)	0.06 (≈ 0.0801 µM)					CC[C@H]1OC(=O)[C@H](C)[C@@H](OC2CC(C)(OC)C(O)C(C)O2)[C@H](C)[C@@H](OC2OC(C)CC(N(C)C)C2O)[C@](C)(O)C[C@@H](C)/C(=N\O)[C@H](C)[C@@H](O)[C@]1(C)O (stereo partly specified)				
2 (≈ 2.29 µM)	2 (≈ 2.29 µM)		0.008 (≈ 0.00916 µM)	0.12 (≈ 0.137 µM)	0.25 (≈ 0.286 µM)	0.25 (≈ 0.286 µM)					CCCCC/C=C\CCCN[C@@H]1[C@H](C)[C@@H](O)[C@](C)(O)[C@@H](CC)OC(=O)[C@H](C)[C@@H](OC2CC(C)(OC)C(O)C(C)O2)[C@H](C)[C@@H](OC2OC(C)CC(N(C)C)C2O)[C@](C)(O)C[C@H]1C (stereo partly specified)				
	4 (≈ 4.91 µM)		0.12 (≈ 0.147 µM)	1 (≈ 1.23 µM)	1 (≈ 1.23 µM)		0.06 (≈ 0.0736 µM)	0.5 (≈ 0.613 µM)			CC[C@H]1OC(=O)[C@H](C)[C@@H](OC2CC(C)(OC)C(O)C(C)O2)[C@H](C)[C@@H](OC2OC(C)CC(N(C)C)C2O)[C@](C)(O)C[C@@H](C)[C@H]2[C@H](C)[C@@H](OCN2C2CCCC2)[C@]1(C)O (stereo partly specified)	> 50	9		10
2 (≈ 2.49 µM)	2 (≈ 2.49 µM)				16 (≈ 19.9 µM)				1 (≈ 1.25 µM)	8 (≈ 9.96 µM)	CC[C@H]1OC(=O)[C@H](C)[C@@H](OC2CC(C)(OC)C(O)C(C)O2)[C@H](C)[C@@H](OC2OC(C)CC(N(C)C)C2O)[C@](C)(O)C[C@@H](C)[C@H](N2CCCCC2)[C@H](C)[C@@H](O)[C@]1(C)O (stereo partly specified)	> 44	21		24
	8 (≈ 9.01 µM)		0.5 (≈ 0.563 µM)	8 (≈ 9.01 µM)	8 (≈ 9.01 µM)		0.5 (≈ 0.563 µM)	2 (≈ 2.25 µM)			CC[C@H]1OC(=O)[C@H](C)[C@@H](OC2CC(C)(OC)C(O)C(C)O2)[C@H](C)[C@@H](OC2OC(C)CC(N(C)C)C2O)[C@](C)(O)C[C@@H](C)[C@H]2[C@H](C)[C@@H](OCN2C(C)CCCN(CC)CC)[C@]1(C)O (stereo partly specified)				
	1 (≈ 1.27 µM)		0.008 (≈ 0.0101 µM)	0.12 (≈ 0.152 µM)	0.25 (≈ 0.317 µM)		0.008 (≈ 0.0101 µM)	0.12 (≈ 0.152 µM)			CCCN1CO[C@@H]2[C@@H](C)[C@@H]1[C@H](C)C[C@@](C)(O)[C@H](OC1OC(C)CC(N(C)C)C1O)[C@@H](C)[C@H](OC1CC(C)(OC)C(O)C(C)O1)[C@@H](C)C(=O)O[C@H](CC)[C@@]2(C)O (stereo partly specified)	7	5		5
